This series deals with MS2 coat protein. In words: apparent Kd, MS2 coat protein; higher = weaker binding; RNA-MaP array; FMN 200 µM where present. In short, it runs like this: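 The titrant was SNAP-549-labelled MS2 coat protein, run from 0.7 or 1.5 nM in doubling steps to 3 µM. It was applied to designs transcribed by stalled E. coli RNA polymerase on Illumina sequencing-chip clusters, without ligand first and then with constant ligand, in 100 mM Tris-HCl pH 7.5, 80 mM KCl, 4 mM MgCl2, BSA, DTT, yeast tRNA and Tween-20. The apparent Kd is the median of filtered per-cluster binding-curve fits, with green signal normalised to red-channel RNA signal and control-cluster median Fmax.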

Where [1] appears, read: designed as: ON switch for flavin mononucleotide, no ligand.
Setting [2] is: ligand present: flavin mononucleotide, designed as: ON switch for flavin mononucleotide.
Setting [3] is: designed as: OFF switch for flavin mononucleotide, no ligand.
Where [4] appears, read: ligand present: flavin mononucleotide, designed as: OFF switch for flavin mononucleotide.

The record followed here is the EternaBench riboswitch data.

For orientation: apparent Kd means the concentration giving half-maximal binding under the conditions of the assay.

As for “AGUUAAUAUCGAGGAUAUCUCAUGGAUACAUGAGGAUCACCCAUGUUAAUGGGAGAAGGCGAUAUUAACAGCAUGUUACAUGCA”, the “apparent Kd” value reads like this: under setting [1], 28 nM; under setting [2], 7.38 nM.
Consider “AAAACAUGAGGAUCACCCAUGUAAAGAUCGGUCGAUGAAGGUGAGGAUAUACAAAACUUUAUGGAGUAGAAGGCACUGGGUUGA”, for which the “apparent Kd” value is, setting by setting: under setting [1], 185 nM; under setting [2], 69.8 nM.
With “CCUGUCAGAGGAUAUGCAUCAGGGCUAUCCUCUAUCGCAGAACAUGAGGAUCACCCAUGUAGAAGGCUGUCAAA”, the “apparent Kd” value is, setting by setting: under setting [3], 29.9 nM; under setting [4], 23.6 nM.
On to “GUGAACAUGAGGAUCACCCAUGUAGCUCACUGCCAGUGGCUACAGGAUAUAGCACUCCGAAGGUGCUAGAAGGGUGGCCUAGAA”, for which the “apparent Kd” value by setting is: under setting [1], 92.8 nM; under setting [2], 22.1 nM.
As to “GCAAUAGCAUGAGGAUAUGCUGGAGUUUAGACAGUAGAAGGCAUGUCAUAAGACAUGAGGAUCACCCAUGUAGUUACAAUGGCA”, the “apparent Kd” value under setting [1] amounted to 18.4 nM and the “apparent Kd” value under setting [2] was 13.6 nM.
In the case of “GUCAGCUCGUGAGGAUAUACAUGUGCUGGAGACAGCAUUAAAUUUUUCACAUGAGGAUCACCCAUGUAGAAGGCACGAGCUGAU”, the “apparent Kd” value came to 18.4 nM under setting [3] and 49.4 nM under setting [4].
In the case of “UCAUCGUGAGGAUAUUAUCGUAAGUGCAGGGUCUGACUUAGUAAGAAGGCACAUGAGGAUCACCCAUGUCCCUC”, the “apparent Kd” value reads like this: under setting [3], 20.2 nM; under setting [4], 28.5 nM.
Take “UUUUAACAUGAGGAUCACCCAUGUGAGGAUAUCGAUAUUUUUAUUAAUAUUAAUAAAACGAGAAGGCACAUUUU”: under setting [4], the “apparent Kd” value came out at 90.2 nM.
Regarding “CUUUUGUGAGGAUAUCAGUAGUAAUUAAAUAAAAUUACUACUGAGAAGGCACAUGAGGAUCACCCAUGUUCCUC”, the “apparent Kd” value is, setting by setting: under setting [3], 41.3 nM; under setting [4], 338 nM.
The corresponding values for “GGAAAAUGAGGAUAUACAUGUUUGAUACCUCUACGCCCGCAACAUGAGGAUCACCCAUGUAGAAGGCAUGAAAA” are 15.4 nM and 44.2 nM.
The corresponding values for “CACUGCAAUGUAGGAUAUCGACUGGAAUACAGUCGAGAAGGACAUGAGGAUCACCCAUGUAAUCCUAAUAAUAAAUAAGCAGUG” are 12.4 nM and 18.4 nM.
“GGGCGCCACGUAGGAUAUCUUCCGUAUGGGUCCCAUCAUAGCACAUGAGGAUCACCCAUGUGGGUAGAGAAGGACGGUUUGCCG”: the “apparent Kd” value by setting is: under setting [3], 221 nM; under setting [4], 59.5 nM.
The corresponding values for “CGUAUGUAAGGAUAUAGCCACAUUACGAAUAAGUAGUGUGGCUAGAAGGUACAUGAGGAUCACCCAUGUAUGGG” are 153 nM and 85.3 nM.
As for “AGUACUACAGGAUAUACAUGAGUGAUACUCAUAUACCUUCUACAUGAGGAUCACCCAUGUAGAAGGGUAGUACA”, the “apparent Kd” value runs as follows: under setting [3], 15.3 nM; under setting [4], 12.5 nM.
The corresponding values for “AUGAGGGAAGUAGGAUAUGAUCAAGACAUGAGGAUCACCCAUGUAAUGAGGGUGUGUGUCUUUGUUCAGAAGGACUUGUAUCAA” are 60.4 nM and 60.4 nM.
Regarding “AGUAAGAUGCAGAAGGUGUCAGCGAGAGCUACGACAUGAGGAUCACCCAUGUACUAGUGAGAGUACAAGGAUAUGCAUCUUACA”, the “apparent Kd” value came out at 76.3 nM under setting [1] and 8.54 nM under setting [2].
In the case of “AAUAACAGAGGAUAUACUGUUUUAUGUGUUUAUUGUUUUAAACAUGAGGAUCACCCAUGUAGAAGGCUGAAUGA”, the “apparent Kd” value was 43.8 nM under setting [3] and 41.9 nM under setting [4].
Consider “GGAUACAUACAGAAGGAUAUGAGAACAAAGACAUGAGGAUCACCCAUGUACAAAAGGUGGAACAAUCAGAAGGUCUAAACAACAAA”, for which the “apparent Kd” value reads like this: under setting [1], 72.2 nM; under setting [2], 61.2 nM.
Turning to “UCAUACAUGACAUGACAUGACAUGAGGAUCACCCAUGUUUACAAGGAUAUGUACAUGAAACAUGUACAGAAGGUGUAUUGGACU”, the “apparent Kd” value worked out at 42.4 nM under setting [3] and 150 nM under setting [4].
The corresponding values for “AUGCAACAUGAGGAUCACCCAUGUGAGGAUAUCGUAUAAUACUGUUGAAAGAGUUAGACGAGAAGGCACACCGU” are 28.2 nM and 54 nM.
The corresponding values for “CAUAACGGCUGAGGAUAUUGAAUGUGCGUGGACAUGAGGAUCACCCAUGUUCAAGAAGGCAGCAAUUUACUUGGAUCUAUCCGC” are 66.2 nM and 217 nM.
The corresponding values for “AUGCUUCACACAGGAUAUACAUGAGGAUCACCCAUGUGUCCUAAGUAGCUGACACGAGCUACGCGGUAGAAGGGUGUGAAGCAU” are 21.6 nM and 154 nM.
As for “ACAUGAGGAUCACCCAUGUAAAAUGAAGAAGGUAUAUACUUGAGGAUCACCCAUGUACAUGGGAAUAAGGAUAUUCUAAUAAUU”, the “apparent Kd” value is 13.5 nM under setting [1] and 12.6 nM under setting [2].
For the sequence “GUCAGCUCGUGAGGAUAUACAACACUACUUCGGCAGUGUAUUAAGAUCACAUGAGGAUCACCCAUGUAGAAGGCACGAGCUGAU”, the “apparent Kd” value reads like this: under setting [3], 14 nM; under setting [4], 228 nM.
The corresponding values for “AUGGCGUGAGGAUAUGCGCAGGUUAACAUGAGGAUCACCCAUGUGGGCAUUGGUUUUCACGCAGAAGGUACGUUAA” are 14.5 nM and 15.2 nM.
For “GUAGCAUUGAGAGGAUAUCCAUACCGGAAACGGACAUGAGGAUCACCCAUGUGGCGAAAGCCAUGGGAGAAGGCUCUAUGUUAC”, the “apparent Kd” value came out at 11.1 nM under setting [1] and 4.96 nM under setting [2].
As for “GCGAUUUUGUAGAAGGUACGUGAUUAGUCAAAGUAAGGAUAUACUGACAUGAGGAUCACCCAUGUAUUAAUAGUUAACAGUCGC”, the “apparent Kd” value by setting is: under setting [1], 94.6 nM; under setting [2], 23.1 nM.
Turning to “UUUUUAUUUGCAGGAUAUUGUAUUUUAUUACAUCAAGAAGGGCAUUACAUGAGGAUCACCCAUGUCUUCCUAUGGUUAACUAGU”, the “apparent Kd” value came out at 12.3 nM under setting [3] and 10.2 nM under setting [4].
The corresponding values for “GUGUAGUCAGGAUAUACAUAGGAAGAUAAUAUAAUAUAAGUACAUGAGGAUCACCCAUGUAGAAGGGACAGUGU” are 38.5 nM and 53.8 nM.
The corresponding values for “CGAUAUAUGAAGGGCGAACGCGCACAUGAGGAUCACCCAUGUAGAAGGCGAUCCGCAACGCGGAUCGAGGAUAUAUAGUAUACA” are 37 nM and 33.8 nM.
For the sequence “UAUUAUUUAUGAUAUUAUGACAGUAGAAGGCUAUACAUGUUGAUACAUGAGGAUCACCCAUGUAUAGAGGAUAUAUACAUAAAU”, the “apparent Kd” value under setting [3] was determined as 1010 nM and the “apparent Kd” value under setting [4] turned out to be 884 nM.
The corresponding values for “GUGGUGCAUAUACGUGGAUGUACAUGAGGAUCACCCAUGUAAGAGGAUAUGCGGAUACUAGCUCAGCAGAAGGCUUACAAAUGC” are 9.75 nM and 27.5 nM.
The corresponding values for “UUUAUUUCGGCAGGAUAUACAUGUAUAUAUAUUUCUUCAUAUCUUAUUACAUGAGGAUCACCCAUGUAGAAGGGCCUUCUUCUC” are 65.6 nM and 80.5 nM.
The corresponding values for “AUACCACGAGGAUAUCGUCUAUUUCACAUGAGGAUCACCCAUGUUAUCUUUGUUUUGUUUCGAGAAGGCGUGUUUU” are 30.9 nM and 20.9 nM.
As for “AAACACGGACAUGAGGAUCACCCAUGUGGCGAAAGCCUUGGGAGAAGGAUAAAUAUAUAAUAAAAUUAGGAUAUUCAUACCGUG”, the “apparent Kd” value runs as follows: under setting [1], 306 nM; under setting [2], 104 nM.
As for “UUCAGACAUGAGGAUCACCCAUGUGAGGAUAUGAUGCGAUCGUCGAAAGACGAUAGCAUCAGAAGGCACGUAUG”, the “apparent Kd” value came out at 82.9 nM under setting [3] and 135 nM under setting [4].
In the case of “CUUUAGUGAGGAUAUGUGGCUUCGAUCGUGAGAUCGAGGCUACAGAAGGCACAUGAGGAUCACCCAUGUACCUU”, the “apparent Kd” value reads like this: under setting [3], 14.3 nM; under setting [4], 17 nM.
The corresponding values for “AAGUAGAUCCGAGGAUAUACAUAGUGGAAUCGCUACAUGAGGAUCACCCAUGUAGAAGGCGGAUCUACAGGUACUAAAGUACCA” are 14 nM and 112 nM.
The corresponding values for “GUGCGUGGCUAGGAUAUUGAGGAGUUUAGUCAGCGAGAAGGAGCCACAUGAGGAUCACCCAUGUGGUGAAGCUC” are 18.6 nM and 68.6 nM.
The corresponding values for “AACACACAUGAGGAUCACCCAUGUGAGGAUAUCAUGCUUCGUAGUAAACUACGAAGUGUGAGAAGGCACAUGUU” are 62.4 nM and 193 nM.
On to “CCUAUUAGAAAAUAGACGAAGUGGCCAGAAGGUGAAUGCCACAUGAGGAUCACCCAUGUUUCGAUCAAGGAUAUGGUUUCUCAC”, for which the “apparent Kd” value by setting is: under setting [1], 630 nM; under setting [2], 203 nM.
As for “GAGAAGUCAGGAUAUGCAUGGCGGGACUUGCGUCGUGGCGUGCAGAAGGGACAUGAGGAUCACCCAUGUGGAGU”, the “apparent Kd” value runs as follows: under setting [3], 163 nM; under setting [4], 235 nM.
On to “GGGCGACAUGAGGAUCACCCAUGUAACCUAAACGAAGGAUAUGGGCCUGAACGUCCAGGACCAGAAGGUCGGAAAU”, for which the “apparent Kd” value under setting [1] amounted to 23.6 nM and the “apparent Kd” value under setting [2] stood at 17.9 nM.
As to “UAAUAAAACGAUCGGCGGUCCAUACAUGAGGAUCACCCAUGUAGAAGGGACUCUACAAAGUAGAGUCAGGAUAUACAAGAUCGA”, the “apparent Kd” value reads like this: under setting [3], 8.19 nM; under setting [4], 108 nM.
For “CUUAUUUGAGGAUAUACGUCACCGUCUUCAUGAGUUCAAAUACAUGAGGAUCACCCAUGUAGAAGGCAAUUACU”, the “apparent Kd” value was found to be 25.8 nM under setting [3] and 39.4 nM under setting [4].
The corresponding values for “CUUCAAGAUGUGAGGAUAUCGCCGAUGAGGAUAGUUGAGAAGGUACAUGAGGAUCACCCAUGUAGGCUGGGUUU” are 31.9 nM and 42.1 nM.
Consider “GGCAGCUCAGGAUAUAGUUAAAACGACAUGAGGAUCACCCAUGUGACUGAUAUGCGGCGCCUAGAAGGGAGGUGCC”, for which the “apparent Kd” value is, setting by setting: under setting [3], 18.9 nM; under setting [4], 18.2 nM.
The corresponding values for “CUUUACAUAGGAUAUAGUUGCUUUUACAUGAGGAUCACCCAUGUCUCUCCUCUCUCUCUUCUAGAAGGAUGUUUCU” are 56.3 nM and 48.5 nM.
